# Test results: publication PMC11318567 (Computational and Structural Biotechnology Journal, 2024)
# Entries after “also recorded” stand apart in the source; their conditions may differ.
# Tests used:
# human topo IIα [1] = biological target: T1, human topo IIα (Homo sapiens, UniProt P11388); assay: Human topo IIα-mediated decatenation assay; format: biochemical; conditions: for IC50, topo IIα-mediated decatenation assay: average of two replicates
# human topo IIα [2] = biological target: T1, human topo IIα; assay: Human topoisomerase IIα-mediated cleavage assay; format: biochemical; conditions: 7.8-125 μM
# [3] = biological target: ATPase domain of topo IIα (Homo sapiens, UniProt P11388); assay: 1H STD NMR experiments; format: binding; conditions: protein:ligand ratio 1:100
# Outline: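 Runs were at 600 MHz, 25 °C, with a 100 ms T₁ρ filter. On-resonance saturation was at −0.727 ppm and off-resonance at 30 ppm. Saturation was 0.5 or 1 s depending on compound, with relaxation delay 4 or 1.5 s. Epitope maps come from STD amplification factors.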
# [4] = Solubility as observed during preparation for assays; format: physicochemical
# wheatgerm topo I = assay: Wheatgerm topo I unwinding assay; format: biochemical, wheat germ; conditions: 7.8, 15.6, 31.25, 125 μM
# Outline: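 Wheat germ topo I plasmid unwinding run in duplicate at 7.8, 15.6, 31.25 and 125 µM test compound, with the intercalator m-AMSA as positive control.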
# human topo IIβ = human topo IIβ (Homo sapiens, UniProt Q02880); assay: Human topo IIβ-mediated decatenation assay; format: biochemical
# [5] = tested on: NCI-60 human cancer cell lines; assay: NCI-60 screening, whole panel; format: cell-based; conditions: 10 µM
# human topo IIα [6] = biological target: T1, human topo IIα; assay: Human topoisomerase IIα-mediated relaxation assay; format: biochemical
# human topo IIα [7] = biological target: T1, human topo IIα; assay: Human topo IIα competitive cleavage assay; format: biochemical; conditions: in the presence of 50 μM etoposide
# human topo II = human topo II (Homo sapiens, UniProt P11388); assay: Competitive ATPase assay; format: biochemical; conditions: IC50 versus ATP concentration
# Outline: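 NADH-coupled ATPase (pyruvate kinase/lactate dehydrogenase, phosphoenolpyruvate) with human topo II at 14 nM final and linear pBR322. Buffer was 20 mM Tris-HCl, 5 mM Mg acetate, 125 mM K acetate, 2 mM DTT, pH 7.9. Compound in DMSO went in before enzyme, then a 10–15 min OD340 pre-run. ATP was added at varying concentrations and OD340 followed for up to 30 min at 37 °C, in duplicate. Hydrolysis rates vs ATP gave IC50 at each ATP level.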
# U251 = assay: NCI-60 screening; format: cell-based; conditions: Homo sapiens, U-251, read-out: inhibition of cell growth
# SK-MEL-5 = assay: NCI-60 screening; format: cell-based; conditions: Homo sapiens, SK-MEL-5, read-out: inhibition of cell growth
# Chain of ATPase domain of topo IIα (P11388 1-453 limits assumed): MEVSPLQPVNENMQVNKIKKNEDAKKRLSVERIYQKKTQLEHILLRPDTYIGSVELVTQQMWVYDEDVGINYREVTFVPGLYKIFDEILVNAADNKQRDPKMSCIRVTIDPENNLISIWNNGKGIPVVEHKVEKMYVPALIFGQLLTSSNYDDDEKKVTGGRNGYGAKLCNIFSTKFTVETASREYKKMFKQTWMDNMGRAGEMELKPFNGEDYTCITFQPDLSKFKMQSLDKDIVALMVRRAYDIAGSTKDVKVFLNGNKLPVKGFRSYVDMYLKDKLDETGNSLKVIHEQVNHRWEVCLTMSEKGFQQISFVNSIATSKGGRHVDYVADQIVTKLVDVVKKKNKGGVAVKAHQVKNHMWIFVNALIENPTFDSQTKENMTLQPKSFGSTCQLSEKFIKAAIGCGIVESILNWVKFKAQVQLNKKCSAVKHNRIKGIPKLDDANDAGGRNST
# Chain of human topo IIβ (Q02880 whole entry): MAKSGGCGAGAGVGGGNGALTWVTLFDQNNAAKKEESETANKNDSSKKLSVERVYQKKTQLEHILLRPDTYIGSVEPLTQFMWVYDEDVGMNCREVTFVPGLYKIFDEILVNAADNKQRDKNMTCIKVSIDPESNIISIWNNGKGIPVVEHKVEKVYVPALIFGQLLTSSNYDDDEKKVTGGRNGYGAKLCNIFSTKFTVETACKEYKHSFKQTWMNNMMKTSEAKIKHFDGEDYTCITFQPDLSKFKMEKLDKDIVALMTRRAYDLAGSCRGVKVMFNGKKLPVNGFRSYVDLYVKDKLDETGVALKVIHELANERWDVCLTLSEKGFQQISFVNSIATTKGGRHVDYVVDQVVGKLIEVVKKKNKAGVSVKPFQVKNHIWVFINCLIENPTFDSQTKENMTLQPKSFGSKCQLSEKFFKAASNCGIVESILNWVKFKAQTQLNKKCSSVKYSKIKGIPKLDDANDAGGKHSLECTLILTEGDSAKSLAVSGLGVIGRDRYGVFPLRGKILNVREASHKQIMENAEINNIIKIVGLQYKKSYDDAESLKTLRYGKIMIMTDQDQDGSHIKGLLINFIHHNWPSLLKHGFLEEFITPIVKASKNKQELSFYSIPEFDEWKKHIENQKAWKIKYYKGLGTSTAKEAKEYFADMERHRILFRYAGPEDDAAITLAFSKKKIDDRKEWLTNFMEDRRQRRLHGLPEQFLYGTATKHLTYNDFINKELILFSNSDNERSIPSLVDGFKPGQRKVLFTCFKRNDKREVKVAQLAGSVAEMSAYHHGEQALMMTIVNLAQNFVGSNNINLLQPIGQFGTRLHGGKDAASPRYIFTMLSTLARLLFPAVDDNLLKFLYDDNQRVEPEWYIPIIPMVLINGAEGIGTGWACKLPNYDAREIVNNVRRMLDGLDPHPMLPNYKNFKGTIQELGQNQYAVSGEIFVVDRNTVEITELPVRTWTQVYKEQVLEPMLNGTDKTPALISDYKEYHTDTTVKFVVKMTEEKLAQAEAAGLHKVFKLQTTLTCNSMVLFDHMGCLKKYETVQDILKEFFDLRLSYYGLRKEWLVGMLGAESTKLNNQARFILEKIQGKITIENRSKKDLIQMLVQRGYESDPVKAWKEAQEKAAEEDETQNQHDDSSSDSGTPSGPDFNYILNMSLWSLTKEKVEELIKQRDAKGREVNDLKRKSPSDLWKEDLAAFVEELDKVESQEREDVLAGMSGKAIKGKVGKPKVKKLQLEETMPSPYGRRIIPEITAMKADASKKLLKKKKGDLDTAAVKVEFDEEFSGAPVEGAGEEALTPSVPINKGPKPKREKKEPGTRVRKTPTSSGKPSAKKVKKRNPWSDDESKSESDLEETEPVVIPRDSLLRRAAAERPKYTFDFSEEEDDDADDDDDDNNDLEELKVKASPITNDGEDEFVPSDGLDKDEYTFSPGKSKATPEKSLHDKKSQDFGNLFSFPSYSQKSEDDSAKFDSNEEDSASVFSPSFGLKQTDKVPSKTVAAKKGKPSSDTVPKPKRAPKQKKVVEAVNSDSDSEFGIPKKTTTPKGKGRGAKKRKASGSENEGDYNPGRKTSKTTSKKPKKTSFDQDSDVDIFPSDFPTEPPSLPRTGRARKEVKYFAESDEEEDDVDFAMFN
# T1 sequence (P11388 whole entry): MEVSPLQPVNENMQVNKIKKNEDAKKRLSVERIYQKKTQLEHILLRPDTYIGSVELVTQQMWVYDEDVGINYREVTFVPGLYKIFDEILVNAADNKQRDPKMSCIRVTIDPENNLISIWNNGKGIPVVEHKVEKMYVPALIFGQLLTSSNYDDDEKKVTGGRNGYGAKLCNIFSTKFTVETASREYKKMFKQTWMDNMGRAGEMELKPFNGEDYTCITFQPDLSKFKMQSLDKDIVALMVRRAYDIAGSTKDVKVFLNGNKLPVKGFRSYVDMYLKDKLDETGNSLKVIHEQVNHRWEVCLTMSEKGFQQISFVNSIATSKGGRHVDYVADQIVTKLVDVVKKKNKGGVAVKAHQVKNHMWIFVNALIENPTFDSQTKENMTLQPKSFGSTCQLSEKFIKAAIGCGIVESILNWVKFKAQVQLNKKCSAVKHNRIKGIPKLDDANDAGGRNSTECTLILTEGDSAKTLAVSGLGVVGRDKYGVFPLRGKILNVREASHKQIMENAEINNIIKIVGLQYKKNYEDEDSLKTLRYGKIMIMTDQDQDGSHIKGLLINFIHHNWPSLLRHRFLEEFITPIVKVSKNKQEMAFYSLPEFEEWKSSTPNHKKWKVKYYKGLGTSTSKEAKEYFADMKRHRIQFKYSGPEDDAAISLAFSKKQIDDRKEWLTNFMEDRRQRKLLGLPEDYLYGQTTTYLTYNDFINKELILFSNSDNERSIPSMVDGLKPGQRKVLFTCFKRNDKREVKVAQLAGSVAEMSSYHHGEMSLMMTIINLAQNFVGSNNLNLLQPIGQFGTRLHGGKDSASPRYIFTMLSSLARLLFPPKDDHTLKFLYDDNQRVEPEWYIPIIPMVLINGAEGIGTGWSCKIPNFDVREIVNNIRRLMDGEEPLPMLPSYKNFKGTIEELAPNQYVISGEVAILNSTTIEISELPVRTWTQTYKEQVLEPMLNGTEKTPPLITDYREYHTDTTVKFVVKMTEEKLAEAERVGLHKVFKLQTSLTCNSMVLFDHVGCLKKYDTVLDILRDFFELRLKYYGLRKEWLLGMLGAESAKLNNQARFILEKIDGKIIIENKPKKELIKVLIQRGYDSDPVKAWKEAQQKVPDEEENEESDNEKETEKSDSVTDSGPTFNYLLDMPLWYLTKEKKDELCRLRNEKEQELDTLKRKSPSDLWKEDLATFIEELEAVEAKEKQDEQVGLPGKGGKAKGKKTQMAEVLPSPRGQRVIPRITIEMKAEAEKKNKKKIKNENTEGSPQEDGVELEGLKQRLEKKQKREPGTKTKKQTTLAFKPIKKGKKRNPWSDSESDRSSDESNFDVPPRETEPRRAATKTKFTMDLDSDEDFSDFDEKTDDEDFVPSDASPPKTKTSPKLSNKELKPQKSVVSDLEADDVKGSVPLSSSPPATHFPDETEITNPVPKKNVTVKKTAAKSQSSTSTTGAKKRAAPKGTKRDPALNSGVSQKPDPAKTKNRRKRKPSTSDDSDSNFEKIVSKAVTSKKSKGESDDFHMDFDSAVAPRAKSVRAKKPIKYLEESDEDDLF
# Chain of human topo II (P11388 whole entry): as above
compound,measurement,setting,value
"O=c1nc(SCc2cc(F)cc(C(F)(F)F)c2)nc(SCc2ccc3nc(OCCN4CCOCC4)ccc3c2)[nH]1 [Compound 31, 4-((3-Fluoro-5-(trifluoromethyl)benzyl)thio)−6-(((2-(2-morpholinoethoxy)quinolin-6-yl)methyl)thio)−1,3,5-triazin-2(1H)-one]",IC50,human topo IIα [1],18.5 ± 5.9 µM
same,linear plasmid in the cleavage assay (in words),human topo IIα [2],no linear plasmid up to the measured concentration of 125 μM
same,interaction with the ATPase domain of topo IIα by STD NMR (in words),[3],confirmed the interaction
same,solubility (in words),[4],more soluble compared to the previous series
"Cc1nc(CSc2nc(SCc3ccc(C(C)C)cc3)nc(=O)[nH]2)cs1 [Compound 37, 4-((4-Isopropylbenzyl)thio)−6-(((2-methylthiazol-4-yl)methyl)thio)−1,3,5-triazin-2(1H)-one]",unwinding / intercalation (in words),wheatgerm topo I,inhibitors rather than intercalators
same,IC50,human topo IIβ,16 ± 39 µM
same,linear plasmid in the cleavage assay (in words),human topo IIα [2],only a very weak increase in the linear plasmid at the highest concentration of 125 μM
same,cytotoxic activity in NCI-60 (in words),[5],did not exhibit cytotoxic activity
same,interaction with the ATPase domain of topo IIα by STD NMR (in words),[3],confirmed its interaction with the ATPase domain
same,IC50,human topo IIα [6],108 ± 3.8 µM
"O=c1nc(SCc2cc(F)cc(C(F)(F)F)c2)nc(SCc2csc3ccc(Cl)cc23)[nH]1 [Compound 32, 6-(((5-Chlorobenzo[b]thiophen-3-yl)methyl)thio)−4-((3-fluoro-5-(trifluoromethyl)benzyl)thio)−1,3,5-triazin-2(1H)-one]","IC50, topo IIα-mediated decatenation assay",human topo IIα [1],single-digit micromolar range
same,IC50,human topo IIβ,8.3 ± 2.5 µM
same,linear plasmid in the cleavage assay (in words),human topo IIα [2],higher even at lower concentrations
same,IC50,human topo IIα [6],8.7 ± 7.3 µM
"O=c1nc(SCc2cc(F)cc(C(F)(F)F)c2)nc(SCc2cccc(C(F)(F)F)c2)[nH]1 [Compound 34, 4-((3-Fluoro-5-(trifluoromethyl)benzyl)thio)− 6-((3-(trifluoromethyl)benzyl)thio)− 1,3,5-triazin-2(1 H)-one]",cytotoxic activity in NCI-60 (in words),[5],did not exhibit cytotoxic activity
same,solubility (in words),[4],less soluble
"COc1cc([C@@H]2c3cc4c(cc3[C@@H](O[C@@H]3O[C@@H]5CO[C@@H](C)O[C@H]5[C@H](O)[C@H]3O)[C@H]3COC(=O)[C@H]23)OCO4)cc(OC)c1O [Etoposide, etoposide, reference compound]",unwinding / intercalation (in words),wheatgerm topo I,showed no signs of unfolding
"O=c1nc(SCc2cc(F)cc(C(F)(F)F)c2)nc(SCc2ccc3nc(Cl)ccc3c2)[nH]1 [Compound 30, 6-(((2-Chloroquinolin-6-yl)methyl)thio)−4-((3-fluoro-5-(trifluoromethyl)benzyl)thio)−1,3,5-triazin-2(1H)-one]",linear product in the competitive cleavage assay (in words),human topo IIα [7],decreased the amount of linear product of the etoposide-topo IIα complex
same,unwinding / intercalation (in words),wheatgerm topo I,inhibitors rather than intercalators
same,IC50,human topo IIα [1],12 ± 4.8 µM
same,IC50,human topo IIβ,10.6 ± 28.8 µM
same,linear plasmid in the cleavage assay (in words),human topo IIα [2],only a very weak increase in the linear plasmid at the highest concentration of 125 μM
same,interaction with the ATPase domain of topo IIα by STD NMR (in words),[3],confirmed the interaction
same,solubility (in words),[4],more soluble compared to the previous series; also recorded: more soluble compared to the benzyl-substituted analogues
same,mode of inhibition with respect to ATP (in words),human topo II,ATP-competitive inhibition
"COc1cc(NS(C)(=O)=O)ccc1Nc1c2ccccc2nc2ccccc12 [mAMSA, reference compound]",unwinding / intercalation (in words),wheatgerm topo I,showed intercalator-mediated effects at all 4 concentrations
"O=c1nc(SCc2ccc(C(F)(F)F)cc2)nc(SCc2ccc3sccc3c2)[nH]1 [Compound 25, 6-((Benzo[b]thiophen-5-ylmethyl)thio)−4-((4-(trifluoromethyl)benzyl)thio)−1,3,5-triazin-2(1H)-one]",inhibition at 10 µM,U251,80%
same,cytotoxic activity in NCI-60 (in words),[5],more diverse and potent cytotoxic effects
same,inhibition at 10 µM,SK-MEL-5,89.5%
"CC(C)c1ccc(CSc2nc(SCc3ccc4sccc4c3)[nH]c(=O)n2)cc1 [Compound 26, 6-((Benzo[b]thiophen-5-ylmethyl)thio)−4-((4-isopropylbenzyl)thio)−1,3,5-triazin-2(1H)-one]",cytotoxic activity in NCI-60 (in words),[5],much lower compared to 24 and 25
"O=c1nc(SCc2ccc(C(F)(F)F)cc2)nc(SCc2csc3ccc(Cl)cc23)[nH]1 [Compound 33, 6-(((5-Chlorobenzo[b]thiophen-3-yl)methyl)thio)−4-((4-(trifluoromethyl)benzyl)thio)−1,3,5-triazin-2(1H)-one]","IC50, topo IIα-mediated decatenation assay",human topo IIα [1],single-digit micromolar range
same,IC50,human topo IIα [6],7.7 ± 8.5 µM
